Assay results: PubChem BioAssay AID588767 (The Scripps Research Institute Molecular Screening Center, 2011)
The source made the active and inactive calls.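 How the source made its calls: active means inhibition of at least 50% at 0.1 µM compound; inactive means inhibition below 50%.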

Biological target: Platelet-activating factor acetylhydrolase 2, cytoplasmic (Mus musculus) (UniProt Q8VDG7)
Assay: off-target mouse PAFAH2 activity blockade – cell lysate, gel-based competitive ABPP, fluorescence, selectivity assay for pPAFAH inhibitor project, late-stage follow-up (AID 588767)
Conditions: BW5147 T-cell soluble proteome, FP-Rh, stronger effect = higher value
Outline: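 System: endogenous PAFAH2 within BW5147-derived murine T-cell soluble proteome / Input: proteome 1 mg/mL / Buffer or medium: DPBS / Schedule: compound pre-incubation 30 min and probe labelling 30 min, both 37 °C / Measured by: SDS-PAGE separation with in-gel rhodamine fluorescence scanning / Read-out basis: % inhibition from band density relative to DMSO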

Platelet-activating factor acetylhydrolase 2, cytoplasmic (Mus musculus), sequence (Q8VDG7 whole entry, looked up): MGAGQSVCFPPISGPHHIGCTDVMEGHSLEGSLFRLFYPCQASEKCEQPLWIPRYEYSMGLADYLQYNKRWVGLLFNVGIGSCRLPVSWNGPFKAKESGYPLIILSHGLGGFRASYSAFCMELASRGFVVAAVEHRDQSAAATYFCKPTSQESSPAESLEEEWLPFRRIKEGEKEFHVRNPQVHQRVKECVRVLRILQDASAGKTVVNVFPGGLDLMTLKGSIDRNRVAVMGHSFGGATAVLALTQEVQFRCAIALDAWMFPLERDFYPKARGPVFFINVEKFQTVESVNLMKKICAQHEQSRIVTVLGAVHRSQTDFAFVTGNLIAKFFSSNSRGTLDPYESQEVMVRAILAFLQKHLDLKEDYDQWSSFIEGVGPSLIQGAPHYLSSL

| inhibition (at 0.1 µM) | inhibition (inhibition, at 1 µM) | inhibition (inhibition, at 10 µM) | SMILES |
| --- | --- | --- | --- |
| 0% (inactive) | 0% | 0% | Cc1cc(N2CCN(C(=O)Oc3ccc(-c4ccccc4)cn3)CC2)c2ccccc2n1 |
| 100% |  |  | COc1ccc2cc(-c3cnn(C(=O)N4CCCC4)n3)ccc2c1 |
